The full list was thinned out, with hits kept by preference.
CHOP inh = inhibitors of CHOP induction in ER stress response | CHO-K1 CHOP-promoter luciferase, tunicamycin-induced, 15-18 h | inhibition, % at 10 µM | 220,000 tested, 3.8% active | AID 2732;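 active = compounds that reduced the stress-induced luciferase reporter signal by more than about 70% of percent inhibition, limit read from the data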;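 also: 0% = tunicamycin plus vehicle and 100% = wells without tunicamycin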
VLA-4 inh = inhibition in a human VLA-4 binding assay; VLA-4 expressing cells, ligand binding flow cytometry; inhibition, % (about 7 µM as worked out from the volumes in the protocol); 330,000 tested, 0.2% active; AID 2557; in the data active = inhibition above about 50%
UPR CHOP act = apoptotic UPR (CHOP) activation; activation, % at 10 µM; CHO-CHOP luciferase reporter, luminescence; percent of tunicamycin response over DMSO baseline; 330,000 tested, 0.34% active;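 active = at 10 µM dose, activation of 40% or more, normalized to positive control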;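 also: 100% = tunicamycin at 10 µg/mL and 0% = DMSO alone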
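System: CHO-CHOP luciferase reporter cell line; amount: 500 cells/well; buffer or medium: F12 medium containing 10% fetal bovine serum; incubation: 6 h compound exposure at 37 °C after overnight seeding; measured by: luciferase luminescence after 10 min with Steady-Glo reagent; evaluation: % reporter activation, DMSO baseline versus tunicamycin full activation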
XBP1 UPR activ = adaptive UPR (XBP1) activation | CHO-XBP1 luciferase reporter, IRE1-XBP1 UPR activation, luminescence; percent of tunicamycin response, DMSO as zero | activation, % at 20 µM | 330,000 tested, 0.33% active | AID 463104;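 active = versus positive control, 20 µM dose yields 30% or more activation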;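 also: 100% = tunicamycin at 10 µg/mL and 0% = DMSO only wells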
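Material: CHO cell line with stable XBP1 luciferase reporter; schedule: 16-18 h cell attachment at 37 °C, then 6 h compound exposure; signal: glow luminescence from Steady-Glo reagent; medium: serum-containing F12 medium, 10% FBS; benchmarks: tunicamycin 10 µg/mL and vehicle-only wells; read-out: percent activation relative to tunicamycin reference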
B2AR ag = agonists of human beta-2 adrenergic receptor inducing internalization. P07550. AID 504454. Am2.2-beta2AR cells, FAP receptor internalization, flow cytometry. response, % (no concentration beside the values). 340,000 tested, 0.43% active;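 active = response above a set limit, near 3 SD of response in nonfluorescent compounds, cut at about 42% in these data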
Target sequence (P07550 whole entry, looked up): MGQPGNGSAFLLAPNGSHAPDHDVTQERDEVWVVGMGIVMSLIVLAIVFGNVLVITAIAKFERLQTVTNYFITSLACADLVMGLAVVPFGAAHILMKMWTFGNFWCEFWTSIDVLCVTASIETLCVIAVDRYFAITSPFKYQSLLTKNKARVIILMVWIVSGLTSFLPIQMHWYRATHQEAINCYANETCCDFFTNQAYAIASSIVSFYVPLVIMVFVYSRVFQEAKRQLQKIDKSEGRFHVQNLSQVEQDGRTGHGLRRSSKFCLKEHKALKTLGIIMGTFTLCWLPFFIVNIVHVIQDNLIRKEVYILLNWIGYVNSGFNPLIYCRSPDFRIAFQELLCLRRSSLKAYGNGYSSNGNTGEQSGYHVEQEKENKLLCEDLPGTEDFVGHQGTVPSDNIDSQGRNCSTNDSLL
* hit, by the source's call; ! = a repeat was not active.

Cc1ccc(N(CC(O)Cn2c3ccccc3c3ccccc32)S(C)(=O)=O)cc1 (centres undefined) was read as CHOP inh 83.0*, VLA-4 inh -2.3, UPR CHOP act 1.1, XBP1 UPR activ -2.9 and B2AR ag 15.5.
`c1ccc2nc(-c3ccc(N4CCOCC4)cc3)ccc2c1` gave CHOP inh 89.8*, VLA-4 inh -8.6, UPR CHOP act -9.4, XBP1 UPR activ -7.0 and B2AR ag -4.9.
Screening O=C1/C(=C\c2ccco2)CCC/C1=C\c1ccco1 returned CHOP inh 87.4*, VLA-4 inh -42.1, UPR CHOP act 4.4, XBP1 UPR activ 3.5 and B2AR ag -4.9.
For CCOc1ccc(NC(=O)CC2C(=O)N(CC)C(=S)N2CCN2CCOCC2)cc1 (centres undefined) the results were CHOP inh 6.3, VLA-4 inh 0.6, UPR CHOP act 0.4, XBP1 UPR activ 0.4 and B2AR ag -4.2.
For CC1=C(C)C(=O)C(CCCCC#CCCCC#CCO)=C(C)C1=O the results were CHOP inh 73.3*!, VLA-4 inh 7.4, UPR CHOP act 0.1, XBP1 UPR activ -8.9 and B2AR ag 3.0.
CC(C)(C)c1ccc(C2C(C#N)=C(N)Oc3n[nH]c(-c4cccnc4)c32)cc1 (centres undefined) was read as CHOP inh 76.1*, VLA-4 inh -0.4, UPR CHOP act 0.7, XBP1 UPR activ -1.8 and B2AR ag -0.1.
For CC(C(=O)Nc1ccc(Cl)cc1Cl)N1C(=O)NC2(CCCC2)C1=O (centres undefined) the results were VLA-4 inh 5.9, UPR CHOP act 0.6, XBP1 UPR activ -0.7 and B2AR ag -18.7.
O=Cc1cccc(OCc2cccc3ccccc23)c1 was read as VLA-4 inh 3.4, UPR CHOP act 4.4, XBP1 UPR activ 8.7 and B2AR ag 70.9*.
Screening COC(=O)c1ccc(NC(=S)N2CCN(Cc3cccc(C)c3)CC2)cc1 returned CHOP inh 88.9*, VLA-4 inh 5.0, UPR CHOP act -1.7, XBP1 UPR activ 0.6 and B2AR ag 0.5.
`CS(=O)(=O)c1ccc(C(=O)OCC(=O)Nc2cccnc2Cl)cc1[N+](=O)[O-]` gave VLA-4 inh 13.0, UPR CHOP act -7.3, XBP1 UPR activ -9.2 and B2AR ag 8.9.
Screening CCN1CCN(Cc2ccc(NC(=O)c3cc(NC(=O)c4cc(-c5ccc(OC)cc5)n[nH]4)cc(OC)c3)cc2C(F)(F)F)CC1 returned CHOP inh 87.2*, VLA-4 inh 4.0, UPR CHOP act -0.4, XBP1 UPR activ 4.4 and B2AR ag 25.9.
Screening O=C(c1cccs1)c1no[n+]([O-])c1C(=O)c1cccs1 returned VLA-4 inh 31.5, UPR CHOP act 20.4, XBP1 UPR activ -6.1 and B2AR ag 31.7.
`CC(=O)OCn1ncc(N2CCOCC2)c(Br)c1=O` gave VLA-4 inh 6.3, UPR CHOP act 0.6, XBP1 UPR activ 1.2 and B2AR ag -5.0.
For CC(C)CCN1C(=O)C2(OCCCO2)c2cc(Cl)ccc21 the results were VLA-4 inh 16.4, UPR CHOP act 0.2, XBP1 UPR activ -1.8 and B2AR ag -2.7.
Screening CC(CCc1ccccc1)NC(=O)COC(=O)c1ccc(S(C)(=O)=O)c([N+](=O)[O-])c1 (centres undefined) returned CHOP inh 101.4*, VLA-4 inh 39.5, UPR CHOP act 12.0, XBP1 UPR activ -6.8 and B2AR ag 29.8.
For COc1ccc2c(c1)c(=O)oc1cc3occ(C(C)(C)C)c3cc12 the results were CHOP inh 87.0*, VLA-4 inh -7.7, UPR CHOP act 2.2, XBP1 UPR activ 4.8 and B2AR ag 7.9.
Cc1ccc2[nH]c(C)c(CCNC(=O)c3c(N)no[n+]3[O-])c2c1 was read as CHOP inh 13.0, VLA-4 inh 4.8, UPR CHOP act -0.8, XBP1 UPR activ 0.1 and B2AR ag -1.7.
Screening CC(C)COP(=O)(OCC(C)C)C(Nc1ccccc1)c1ccc(F)cc1 (centres undefined) returned CHOP inh 75.3*, VLA-4 inh 0.7, UPR CHOP act -1.3, XBP1 UPR activ -1.0 and B2AR ag 7.9.
Screening O=C(COC(=O)c1ccc(O)cc1O)Nc1ncc(Cl)cc1Cl returned VLA-4 inh 16.4, UPR CHOP act 2.2, XBP1 UPR activ -3.0 and B2AR ag 11.8.
For O=C(Nc1nnc(-c2ccc3c(c2)OCCO3)o1)c1ccc(Cc2ccccc2)cc1 the results were CHOP inh 96.9*, VLA-4 inh -54.3, UPR CHOP act -1.7, XBP1 UPR activ -1.5 and B2AR ag -0.9.
Screening CCOC(=O)c1cc(C)nn1-c1nc(Cl)cc(OC)n1 returned CHOP inh 21.8, VLA-4 inh 7.7, UPR CHOP act -0.9, XBP1 UPR activ -1.9 and B2AR ag 3.4.
Screening Cc1ccccc1CS(=O)(=O)Cc1ccc(C(=O)NCCCN2CCCC2=O)o1 returned CHOP inh 72.8*, VLA-4 inh 5.9, UPR CHOP act 1.3, XBP1 UPR activ 0.7 and B2AR ag -9.1.
`CCCC(C)C(=O)Nc1nc(C)c(-c2csc(Nc3ccc(Cl)cc3)n2)s1` (centres undefined) gave CHOP inh 73.5*, VLA-4 inh 16.4, UPR CHOP act 7.6, XBP1 UPR activ -2.0 and B2AR ag 11.0.
For COc1cc(/C=C/C(=O)N2CCN(C(=O)/C=C/c3cc(OC)c(OC)c(OC)c3)CC2)cc(OC)c1OC the results were VLA-4 inh -3.1, UPR CHOP act 5.1, XBP1 UPR activ 5.2 and B2AR ag -1.6.
`CC(=O)N(c1ccccc1C)C1CCCC1` gave CHOP inh 20.8, VLA-4 inh -2.8, UPR CHOP act 3.9, XBP1 UPR activ 1.0 and B2AR ag -6.3.
For O=C(/C=C/c1ccccc1)NCCOc1ccccc1 the results were CHOP inh -12.8, VLA-4 inh 12.8, UPR CHOP act 4.5, XBP1 UPR activ -0.9 and B2AR ag -6.2.
`Cc1cc(C)nc(NS(=O)(=O)c2ccc(NC(=S)NC(=O)C3CCCC3)cc2)n1` gave CHOP inh 71.9*, VLA-4 inh 6.4, UPR CHOP act 0.9, XBP1 UPR activ 0.3 and B2AR ag 4.1.
Screening Cc1cccc(/C=C2\CCC(=C3SCCCS3)C2=O)c1 returned CHOP inh 78.4*, VLA-4 inh 1.2, UPR CHOP act -7.8, XBP1 UPR activ -12.3 and B2AR ag 7.6.
For Fc1cccc(Cl)c1CSc1nnc(CNc2ccccc2)o1 the results were CHOP inh 35.6, VLA-4 inh -5.5, UPR CHOP act 2.1, XBP1 UPR activ -0.6 and B2AR ag -11.6.
Screening O=C(c1ccco1)N1C(=O)c2cccc3c(S(=O)(=O)N4CCCC4)ccc1c23 returned CHOP inh 74.2*, VLA-4 inh 18.8, UPR CHOP act -0.3, XBP1 UPR activ 2.2 and B2AR ag -3.3.
Cc1cccc(-c2nnc(NC(=O)c3ccc(Cl)cc3)o2)c1 was read as CHOP inh 79.5*, VLA-4 inh 1.2, UPR CHOP act 0.8, XBP1 UPR activ 2.7 and B2AR ag 9.4.
For CCOc1ccc(-c2ccc(SCc3ccccn3)nn2)cc1 the results were CHOP inh -5.2, VLA-4 inh 60.8*, UPR CHOP act 0.6, XBP1 UPR activ -1.1 and B2AR ag -4.3.
